pIC50, pKi: −log10 of the molar value.
Tests used:
[1] = system: Human immunodeficiency virus 1; test: microbe, parasite or virus in culture; assay type: functional, organism-based; conditions: Human immunodeficiency virus 1, U-87 MG
[2] = system: Rattus norvegicus; test: Area under curve (0-6 hr) value in rat at a concentration of 10 mg/kg after peroral administration.; assay type: ADME, organism-based; set-up: time < 6 hr, dose 10 mg/kg, route oral; conditions: in vivo, po
[3] = molecular target: C-C chemokine receptor type 5 (Homo sapiens, UniProt P51681); test: Inhibition of RANTES binding to C-C chemokine receptor type 5
Sequence of C-C chemokine receptor type 5 (P51681 whole entry): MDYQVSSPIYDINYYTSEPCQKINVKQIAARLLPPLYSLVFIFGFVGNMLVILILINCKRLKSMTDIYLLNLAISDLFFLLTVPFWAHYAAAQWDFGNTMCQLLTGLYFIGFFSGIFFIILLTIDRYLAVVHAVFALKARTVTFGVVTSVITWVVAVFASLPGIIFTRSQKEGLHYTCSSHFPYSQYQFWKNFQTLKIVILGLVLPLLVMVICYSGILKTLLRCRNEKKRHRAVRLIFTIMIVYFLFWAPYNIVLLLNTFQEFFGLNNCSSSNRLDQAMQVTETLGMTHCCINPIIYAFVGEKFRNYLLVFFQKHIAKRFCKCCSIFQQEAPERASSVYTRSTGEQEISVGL

[4] = system: Rattus norvegicus; test: Area under curve (0-6 hr) value in rat at a concentration of 10 mg/kg, peroral administration.; assay type: ADME, organism-based; set-up: time < 6 hr, dose 10 mg/kg, route oral; conditions: in vivo, po
[5] = In vivo pharmacokinetic parameter, half-life (t1/2) was measured in rat after 10 mg/kg iv administration; assay type: ADME, organism-based; set-up: dose 10 mg/kg, route intravenous
Procedure, shortened: (§1)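 Rat pharmacokinetics using the amorphous tartrate salt. Dosing was 10 mg/kg iv in 20% hydroxypropyl-β-cyclodextrin and 10 mg/kg po in 0.4% methylcellulose. […] Oral bioavailability was derived by comparing oral with iv exposure.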

[6] = system: Canis familiaris; test: In vivo pharmacokinetic parameter, Area under curve (AUC) was measured in dog after 1 mg/kg iv administration
[7] = system: Rattus norvegicus; test: Oral bioavailability was evaluated in rat at a dose of 10 mg/kg; assay type: ADME, organism-based; conditions: in vivo
Procedure, shortened: as §1

[8] = Oral bioavailability was evaluated in monkey at a dose of 2 mg/kg; conditions: simiiformes, in vivo
[9] = In vivo pharmacokinetic parameter, half-life (t1/2) was measured in monkey after 2 mg/kg iv administration; conditions: simiiformes
[10] = system: Rattus norvegicus; test: In vivo pharmacokinetic parameter, Area under curve (AUC) was measured in rat after 10 mg/kg iv administration; assay type: ADME, organism-based; set-up: dose 10 mg/kg, route intravenous
Procedure, shortened: as §1

[11] = In vivo pharmacokinetic parameter, half-life (t1/2) was measured in dog after 1 mg/kg iv administration
[12] = system: Canis familiaris; test: Oral bioavailability was evaluated in dog at a dose of 3 mg/kg; conditions: in vivo
[13] = In vivo pharmacokinetic parameter, Area under curve (AUC) was measured in monkey after 2 mg/kg iv administration; conditions: simiiformes
[14] = In vivo pharmacokinetic parameter, half-life (t1/2) was measured in dog after 1 mg/kg iv administration; remark: listed apart in the source

Compound | pIC50 [1] | AUC 0-6h [2] [ng·h/mL] | pKi [3] | other results
CON=C(c1ccc(Br)cc1)C1CCN(C2(C)CCN(C(=O)c3c(C)cccc3C)CC2)CC1 | 8.82 | 2100 | – | –
CO/N=C(/c1ccc(Br)cc1)C1CCN(C2CCN(C(=O)c3c(C)cccc3C)CC2)CC1 | 8.92 | 1400 | 8.70 | –
CCO/N=C(\c1ccc(Br)cc1)C1CCN(C2(C)CCN(C(=O)c3c(C)cccc3C)CC2)CC1 | 8.89 | 1000 | 8.74 | –
Cc1cccc(C)c1C(=O)N1CCC(C)(N2CCC(C(=O)c3ccc(Br)cc3)CC2)CC1 | 7.89 | – | 7.27 | –
CO/N=C(\c1ccc(Br)cc1)C1CCN(C2(C)CCN(C(=O)c3c(C)cccc3O)CC2)CC1 | 8.40 | 3000 | – | –
Cc1cccc(C)c1C(=O)N1CCC(C)(N2CCC(Oc3ccc(Br)cc3)CC2)CC1 | – | – | 7.54 | –
CO/N=C(/c1ccc(Br)cc1)C1CCN(C2(C)CCN(C(=O)c3c(C)cccc3C)CC2)CC1 | 8.55 | 1200 | 7.60 | –
CCO/N=C(\c1ccc(Br)cc1)C1CCN(C2(C)CCN(C(=O)c3c(C)ccnc3C)CC2)CC1 | 9.70 | 2100 | 8.96 | –
CO/N=C(\c1ccc(Br)cc1)C1CCN(C2(C)CCN(C(=O)c3c(C)cccc3N)CC2)CC1 | 9.30 | 1300 | 8.35 | –
CO/N=C(\c1ccc(Br)cc1)C1CCN(C2(C)CCN(C(=O)c3c(N)cccc3Cl)CC2)CC1 | 9.22 | 610 | 8.47 | –
CO/N=C(\c1ccc(Br)cc1)C1CCN(C2(C)CCN(C(=O)c3c(C)ccnc3C)CC2)CC1 | 9.30 | 1900 | 8.96 | –

Continued, in another order:

pIC50 [1] | AUC 0-6h [2] [ng·h/mL] | pKi [3] | Compound | other results
8.00 | – | 7.18 | Cc1cccc(C)c1C(=O)N1CCC(C)(N2CCC(Cc3ccc(Br)cc3)CC2)CC1 | AUC 0-6h [4]: 40 ng·h/mL
– | – | 7.18 | COc1ccc(S(=O)(=O)c2ccc(CC3CCN(C4CCN(C(=O)c5ccc(F)c6ccccc56)CC4)CC3)cc2)cc1 | –
8.04 | – | 7.32 | CCO/N=C(/c1ccc(Br)cc1)C1CCN(C2(C)CCN(C(=O)c3c(C)cccc3C)CC2)CC1 | –
8.26 | 150 | – | Cc1cccc(C)c1C(=O)N1CCC(C)(N2CCC(Nc3ccc(Br)cc3)CC2)CC1 | –
8.25 | 2400 | 7.74 | CO/N=C(\c1ccc(Br)cc1)C1CCN(C2(C)CCN(C(=O)c3c(C)cc[n+]([O-])c3C)CC2)CC1 | –
9.22 | 6500 | 8.68 | CCO/N=C(\c1ccc(Br)cc1)C1CCN(C2(C)CCN(C(=O)c3c(C)cc[n+]([O-])c3C)CC2)CC1 [ANCRIVIROC] | half-life [5]: 5 h; AUC [6]: 2800 ng·h/mL; BA [7]: 63%; BA [8]: 52%; half-life [9]: 6 h; AUC [10]: 13000 ng·h/mL; half-life [11]: 10 h; BA [12]: 92%; AUC [13]: 7400 ng·h/mL; half-life [14]: 10 h

Source: ChEMBL document CHEMBL1134621, “Discovery of 4-[(Z)-(4-bromophenyl)- (ethoxyimino)methyl]-1'-[(2,4-dimethyl-3- pyridinyl)carbonyl]-4'-methyl-1,4'- bipiperidine N-oxide (SCH 351125): an orally bioavailable human CCR5 antagonist for the treatment of HIV infection” (J Med Chem, 2001)
